Rows were chosen to be rich in hits. Some 3.8% of all compounds tested hit in one or more screens of this group.
GPR7 antag = antagonists of human GPR7 (neuropeptides B/W receptor 1); actives 1.1% (n = 290,000); P48145; AID 1861; inhibition, % at 4.4 µM; GPR7-expressing cells, fluorescence antagonist assay; in the data active = inhibition above about 16%, passing the limit was not always enough;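 also: cells stimulated with the agonist NPW; 0% = agonist with vehicle and 100% = vehicle without agonist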
Target sequence (P48145 whole entry, looked up): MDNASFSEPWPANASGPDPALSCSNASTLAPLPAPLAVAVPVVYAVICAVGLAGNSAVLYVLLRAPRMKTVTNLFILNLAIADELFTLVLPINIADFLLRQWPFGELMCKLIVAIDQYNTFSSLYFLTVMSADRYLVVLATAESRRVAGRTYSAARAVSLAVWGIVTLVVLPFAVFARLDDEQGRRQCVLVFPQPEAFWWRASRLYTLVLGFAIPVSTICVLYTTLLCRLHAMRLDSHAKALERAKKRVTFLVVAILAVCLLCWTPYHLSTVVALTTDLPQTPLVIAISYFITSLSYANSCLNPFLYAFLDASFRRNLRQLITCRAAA
CHO parental Ca = counter-screen for OX1R antagonists: effect in parental CHO cells | parental CHO-K1, ATP-induced calcium, Fluo-8 fluorescence | inhibition, % at 5.6 µM | actives 0.63% (n = 330,000);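 active = inhibition above that plate's mean sample inhibition plus 3 SD, cut at about 26% in these data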;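 also: 0% = ATP-challenged DMSO wells and 100% = DMSO wells without ATP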
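Test system: untransfected parental CHO cell line; also added: ATP stimulus; dosing: 5.6 µM, single dose; signal: calcium-sensitive Fluo-8 fluorescence; measure: percent inhibition of ATP-evoked calcium rise, normalized to controls; benchmarks: low control ATP plus DMSO, high control DMSO only; replication: one well per compound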
MPTP inh = permeability transition pore inhibition. inhibition, % at 10 µM. actives 1.4% (n = 360,000). isolated mouse mitochondria, Ca2+ swelling absorbance, 30 min;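 active = inhibition of 50% or more, scaled per plate between neutral and stimulator controls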;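 also: 0% = DMSO wells given calcium and 100% = 1 mM EGTA wells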
OX1R antag-1 = blocks the human orexin 1 receptor; O43613; inhibition, % at 5 µM; actives 0.43% (n = 330,000); CHO/OX1R cells, Fluo-8 calcium fluorescence, orexin A;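 active = inhibition above its plate's threshold, mean inhibition of all tested compounds on the plate plus 3 SD, cut at about 37% in these data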;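 also: 0% = orexin A challenge wells and 100% = SB-334867-A antagonist wells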
OX1R antag-2 = blocks the human orexin 1 receptor; O43613; OX1R-expressing cells, FRET antagonist read-out; inhibition, % at 6.6 µM; actives 1.8% (n = 330,000); AID 485270; in the data active = inhibition mostly above about 38%, no sharp cut-off; inactive = mostly below about 40%;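 also: 0% = agonist challenge alone and 100% = reference antagonist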
* marks the source's active call; other numbers are inactive results; / = no result shown.

SMILES | GPR7 antag | CHO parental Ca | MPTP inh | OX1R antag-1 | OX1R antag-2
C#CCOCCOCCOCCNc1nc(N2CCN(C(=O)[C@H]([C@@H](C)CC)n3cc([C@@H](N)CC(C)C)nn3)CC2)nc(N2CCN(C(=O)[C@H](CCCCN)n3cc([C@@H](N)CC(C)C)nn3)CC2)n1 | 4 | -3 | / | -1 | 1
CCOC(=O)c1cc([N+](=O)[O-])sc1N | 1 | 4 | 2 | -11 | 35
O=C(NCCc1c[nH]c2ccccc12)C(=O)Nc1cc2c3c(c1)CC(=O)N3CCC2 | / | -9 | 1 | -12 | 31
C/C=C(/C)C(=O)O[C@@H]1c2c(ccc3ccc(=O)oc23)OC(C)(C)[C@@H]1OC(=O)/C(C)=C\C | -2 | 62* | 0 | -11 | 19
CC1CN(C(=O)c2ccccc2OCc2ccccc2Cl)CC(C)O1 (stereo not given) | / | -23 | -1 | -20 | 16
O=C(Oc1cccc(C(=S)N2CCOCC2)c1)c1cc([N+](=O)[O-])cc([N+](=O)[O-])c1 | -6 | -8 | -1 | -14 | 68*
CCc1nc2ccc(C(=O)NCCOc3ccc(OC)cc3)cn2c1N(C)CCCc1ccccc1 | / | / | 0 | / | /
O=C(Nc1ccccc1Cl)C1CCCN(c2ncnc3c2nc2n3CCCCC2)C1 (stereo not given) | -12 | 4 | -2 | -30 | 19
COc1ccc(C(=O)N2CCN(c3nc4cc(C)ccc4cc3C#N)CC2)c(OC)c1 | -14 | -26 | 18 | -20 | 20
Cc1cccc(C(=O)NNC(=S)NC(=O)c2ccccc2)c1 | / | 37* | 28 | 62* | 8
Cc1occc1-c1nnc(SCC(=O)Nc2ccccc2-c2ccccc2)n1C | -9 | -8 | -2 | -20 | 38
COc1cc(C(=S)N2CCOCC2)cc(OC)c1OC(=O)c1cccc(C)c1 | -11 | -16 | 1 | 21 | 66*
CCN(CC)CCCCN1c2ccccc2Sc2ccccc21 | 36 | -18 | -2 | -32 | 0
CCOc1ccccc1NC(=O)CSc1nnc(-c2ccccc2Cl)n1Cc1ccco1 | 16 | -1 | 1 | -20 | 69*
Cc1nnc2n1N=CC=C(c1ccccc1)S2 | 16 | -9 | 3 | -4 | 54*
Nc1nc2c(s1)CCc1c-2cnn1-c1ccccc1 | 20 | -16 | 0 | 5 | 61*
CCN(CC)C(=O)CSc1nnc2nnc3cc(OC)ccc3n12 | -5 | -12 | 1 | -6 | 76*
COc1ccc(C(=O)NCc2nnc(SCC(=O)c3ccc(F)cc3)n2C)cc1OC | / | -3 | 0 | 2 | 21
O=C(Nc1ccc(Cl)cc1)C1Cc2c(-c3ccccc3Oc3ccccc3)ccnc2O1 (stereo not given) | / | / | 0 | / | /
O=C(COC(=O)CSc1ccc(F)cc1)NNC(=O)c1ccc([N+](=O)[O-])cc1 | / | -2 | -1 | 3 | 59*
Cc1ccc(Nc2nnc(SC(C)C(=O)Nc3c(C)n(C)n(-c4ccccc4)c3=O)s2)cc1 (stereo not given) | -2 | -22 | 1 | -31 | -1
Oc1ccc(N=Nc2ccccc2-c2nn[nH]n2)c(O)c1 | -6 | -1 | -1 | -7 | -11
O=C(CSc1ccc(-c2cccs2)nn1)Nc1ccccc1 | -10 | 1 | 17 | -7 | 22
CCOc1ccccc1N(CC(=O)N1CCCC1)S(C)(=O)=O | 4 | 4 | 0 | -1 | 23
O=C(Nc1cccc(-c2nc3cccnc3s2)c1)c1ccco1 | -18 | -15 | 0 | 6 | 64*
SMILES | GPR7 antag | CHO parental Ca | MPTP inh | OX1R antag-1 | OX1R antag-2
CCC(C)c1c(NS(=O)(=O)c2ccc(C)cc2)o[nH]c1=O (stereo not given) | / | / | 0 | / | /
Cn1c(SCC(=O)N2CCCC2)nnc1-c1cnccn1 | 0 | -1 | 0 | 15 | -13
N/C(=N\c1nc(CSc2nnnn2-c2ccccc2)cc(=O)[nH]1)Nc1ccccc1 | -4 | -13 | / | -7 | 0
CC(=O)N1CCN(C(=O)c2cccc(S(=O)(=O)NCc3ccccc3)c2)CC1 | / | -18 | 0 | -8 | 3
COC(=O)C[C@H]1C=C[C@H](NC(=O)Nc2ccccc2OC)[C@@H](CO)O1 | / | / | -1 | / | /
Cc1cc(C)c2c(N)c(C(=O)Nc3ncc(C)s3)sc2n1 | -9 | -18 | 0 | -14 | 51*
O=C(CSc1nc2ncc(Cl)cc2[nH]1)Nc1ccccc1-c1ccccc1 | -9 | -19 | 9 | 21 | 35*
CC(=O)Nc1ccc(S(=O)(=O)N2c3ccccc3C(C)=CC2(C)C)cc1 | 22* | -13 | 0 | -16 | 21
CC1CCN(C(=O)c2ccccc2NS(=O)(=O)c2ccccc2)CC1 | -5 | -12 | 1 | -21 | 50*
Cc1ccc(NC(=S)Nc2ccc(Br)cc2)cc1 | 6 | -4 | 44 | -1 | 1
CC(Oc1ccccc1)C(=O)N1CCN=C1SCc1ccccc1F (stereo not given) | 11 | 40* | 0 | -22 | 28
CCOC(=O)c1ccc(NC(=O)c2nc[nH]c2C(=O)N(C)Cc2ccccc2)cc1 | / | -18 | 0 | -7 | 57*
COc1ccc(C(=O)c2ccc([N+](=O)[O-])cc2)cc1S(=O)(=O)N1CCC(C(=O)O)CC1 | -6 | -4 | 0 | -14 | 53*
Cc1ccc(S(=O)(=O)N2CCN(C(=O)CN3CCCCC3)C2C(C)C)cc1 (stereo not given) | 2 | -9 | -2 | -12 | 11
c1ccc(-c2nnc3n2CCCC3)cc1 | 6 | -4 | 2 | -21 | 0
C=CCn1c(SCC(=O)c2cc(C)n(C(C)COC)c2C)nc2sc(C)c(C)c2c1=O (stereo not given) | -7 | 36* | 7 | -6 | 10
O=C(CCN=C1NS(=O)(=O)c2ccccc21)OCc1nnc(-c2ccc([N+](=O)[O-])cc2)o1 | / | -9 | -2 | 12 | 63*
CC(C)[C@H](CO)N(Cc1cccc(F)c1)c1nc(Nc2cccc(Cl)c2)c2ncn(C(C)C)c2n1 | / | 37* | -1 | 33 | 3
CCC(=O)Nc1nnc(S(=O)(=O)N2c3ccccc3CC2C)s1 (stereo not given) | -9 | -9 | 0 | -7 | 8
CC1CCCC(C)N1C(=O)c1cc(-c2ccc3c(c2)OCO3)on1 (stereo not given) | -6 | -1 | -1 | -18 | 15
O=C(Nc1ccccc1)OCCc1ccccc1 | / | / | 0 | / | /
O=C(NCC1CCCN1S(=O)(=O)c1cccs1)C(=O)Nc1ccccc1Cl (stereo not given) | / | 2 | -3 | 0 | 45*
Oc1c(C=C2N=c3ccccc3=N2)sc(=S)n1-c1ccccc1 | 9 | 1 | 4 | -6 | 8
COc1ccc(N=Cc2sc(O)c3ccccc23)cc1 | 0 | 46* | 3 | 67* | 26
O=C(Nc1ccc(Cl)c(C(F)(F)F)c1)[C@@H]1CC=C[C@@H]2CCN(C3CC3)C(=O)[C@@H]21 | / | -27 | 1 | -10 | 62*
CCCCN1CC[C@H]2C=CC[C@@H](C(=O)Nc3ccccc3)[C@H]2C1=O | / | -10 | 0 | -9 | 53
